Cneo AK release: Cryptococcus neoformans lysis via adenylate kinase release. C. neoformans lysis, adenylate kinase release luminescence, 4 h; normalised: neutral wells 0, clomiphene wells 100. lysis activity, % at 15 µM. 360,000 tested, 0.2% active. AID 651654;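 active = mean lysis activity across replicates of at least 80%, whatever share of replicates individually reach that level; inactive = mean lysis activity below 80%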
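Schedule: static 4 h at 37 °C with compound, 1 h detection; system: C. neoformans cells; benchmarks: Clomiphene as positive control; buffer or medium: fresh YPD medium; measure: luminescence rise reflecting yeast cell lysis; measured by: luminescent adenylate kinase detection reagent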
AF4-AF9 inh: blocks AF4 peptide binding to human AF9. AlphaScreen, biotin-AF4 peptide binding to FLAG-AF9. inhibition, % at 10 µM. 350,000 tested, 0.47% active. AID 651704;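 active = every replicate reaching a set inhibition limit, whatever the replicate mean, cut at about 25% in these data; inconclusive = mean inhibition reaches that limit but some replicates miss it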;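 note: 0% = plate neutral control median and 100% = total signal loss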
Target sequence (P42568 whole entry, looked up): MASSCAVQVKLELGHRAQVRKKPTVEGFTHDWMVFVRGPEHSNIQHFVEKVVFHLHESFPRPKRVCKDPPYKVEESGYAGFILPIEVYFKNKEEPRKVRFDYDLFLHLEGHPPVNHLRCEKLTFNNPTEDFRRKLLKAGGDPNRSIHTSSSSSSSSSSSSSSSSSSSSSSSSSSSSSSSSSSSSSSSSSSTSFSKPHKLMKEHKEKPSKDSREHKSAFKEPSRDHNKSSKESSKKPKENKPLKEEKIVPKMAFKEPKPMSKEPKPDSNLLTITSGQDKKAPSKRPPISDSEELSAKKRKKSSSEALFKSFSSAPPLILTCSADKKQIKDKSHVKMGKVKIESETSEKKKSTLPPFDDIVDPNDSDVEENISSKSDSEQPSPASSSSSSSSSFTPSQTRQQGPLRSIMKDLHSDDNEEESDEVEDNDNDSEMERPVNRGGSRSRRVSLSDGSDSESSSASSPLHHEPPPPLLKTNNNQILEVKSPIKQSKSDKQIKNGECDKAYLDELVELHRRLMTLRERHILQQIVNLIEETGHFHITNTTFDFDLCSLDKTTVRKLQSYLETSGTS
DENV2 CPE rescue: protects cells from dengue virus 2 cytopathic effect; DENV2-infected cells, cytopathic effect rescue, plate reader; CPE inhibition, % at 9.99 µM; 350,000 tested, 1.7% active; in the data active = CPE inhibition above about 20%, passing the limit was not always enough; inconclusive = no clear call, values can overlap the other calls; tested in BHK-21 cells;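 note: 0% = median of neutral control wells and 100% = median of positive control wells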
S100A4 inh HTS: blocks human S100A4 binding to myosin IIA peptide. 360,000 tested, 0.14% active. inhibition, % at 10.7 µM. P26447. S100A4/TAMRA-MyoIIA peptide fluorescence polarization;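 active = mean inhibition of at least 70% across replicates, with every replicate also reaching that level; inconclusive = mean inhibition reaches 70% but some replicates fall short; inactive = mean inhibition below 70%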
Target sequence (P26447 whole entry, looked up): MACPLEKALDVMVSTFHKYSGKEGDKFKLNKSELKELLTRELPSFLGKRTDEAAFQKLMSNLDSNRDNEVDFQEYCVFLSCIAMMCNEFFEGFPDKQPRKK
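assay system = human S100A4 monomer with TAMRA-labelled myosin IIA peptide | also added = labelled myosin peptide probe, 5 nM | incubation = 5 min between mix addition and reading | control set = DMSO and TFP controls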
PfHsp90 yeast 2: reduces growth (ATP signal) of yeast expressing P. falciparum Hsp90; S. cerevisiae expressing PfHsp90, BacTiter-Glo ATP, 48 h; yeast lacking PDR1 and PDR3 efflux regulators; 310,000 tested, 0.32% active; inhibition, % at 9.4 µM;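 active = every replicate shows inhibition above about 80%, whatever the replicate mean, limit read from the data; inconclusive = mean inhibition reaches the set limit but some replicate falls short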;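 note: 0% = DMSO neutral controls and 100% = 20 µM radicicol positive controls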
rRNA inh HTS: inhibits bacterial ribosomal RNA function over humanized ribosomes. E. coli WT GFP vs humanized-ribosome RFP mutants, fluorescence, 24 h; hits give low values; DMSO median 0, no signal -100. GFP signal change (wild-type ribosome), % (test concentration not listed). 350,000 tested, 1.6% active. AID 720706;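 active = significant combined selectivity score with lowered wild-type GFP, culture density cut under 30%, mutant RFP and density less affected; inactive = any of these conditions unmet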
AID977621: wild-type E. coli growth inhibition versus H69 humanized strain – H69 mutant RFP, wild-type GFP, cherry-pick, dose response. shares compounds with rRNA inh HTS. fluorescence, 24 h. activity change, negative = inhibition at 50 µM. 1,900 tested, under 10 active. AID 977621;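 active = Wild-type ribosome reporter drop at least double the humanized mutant ribosome reporter drop, growth loss under a set limit; inconclusive = no clear call, values can overlap the other calls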;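 note: wild-type GFP and H69 mutant RFP strains grown together 50/50 in each well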
AID977628: E. coli growth inhibition, wild-type GFP versus h24 humanized RFP strain, dose response, h24 mutant RFP vs wild-type GFP, cherry-pick. shares compounds with rRNA inh HTS. E. coli WT GFP strain growth, fluorescence, 24 h. activity change, negative = inhibition at 50 µM. 1,900 tested, under 10 active. AID 977628;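 active = compound lowering the normal-ribosome reporter at least twice as much as the humanized-ribosome reporter, growth loss under a set limit; inconclusive = no clear call, values can overlap the other calls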;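 note: wild-type GFP and h24 humanized RFP strains co-cultured 1 to 1 per well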
Starred values were filed as active, the others as inactive; ? = inconclusive; / = not tested or not shown. Most compounds without a hit are left out; they make up all but 3.2% or so of the library.

SMILES	Cneo AK release	AF4-AF9 inh	DENV2 CPE rescue	S100A4 inh HTS	PfHsp90 yeast 2	rRNA inh HTS	AID977621	AID977628
Cc1noc(C)c1NC(=O)Nc1ccc2c(c1)CC(=O)N([C@@H](C)CO)C[C@H](C)[C@H](CN(C)C(=O)Nc1c(C)noc1C)O2	-2.2	-0.5	6.5	13.2	/	3.9	/	/
COCC(=O)Nc1ccc2c(c1)OC[C@H](C)N(C(=O)C1CCCC1)C[C@H](C)[C@H](OC)CN(C)C2=O	-2.4	/	/	/	/	1.1	/	/
CCOc1cc(/C=C2\N=C(C)OC2=O)cc(Br)c1OCC(=O)OC	/	7.7	-0.4	3.2	/	9.6	/	/
COc1cc2ccccc2cc1C(=O)NC1CCCCC1	1.1	0.1	-0.5	-16.9	-27.4	-27.9*	-15.6	-9.67
O=S(=O)(Cc1ccccc1)N1CCCCN2[C@@H](CO)[C@@H](c3ccc(-c4cccnc4)cc3)[C@@H]2C1	-0.1	-2.5	8.8	4.3	/	-28.0*	-0.818	?
CCOC(=O)c1cnc2ccc(OCC)cc2c1NCCCN1CCOCC1	-4.5	1.2	-1.8	-2.2	20.2	-21.5*	1.99	?
COCC(=O)N1C[C@H](C)[C@@H](OC)CN(C)C(=O)c2cc(NC(=O)c3cc(C)on3)ccc2OC[C@@H]1C	0.0	-2.7	11.7	1.4	/	-7.6	/	/
O=C(C[C@@H]1C[C@H]2c3cc(NC(=O)CC4CC4)ccc3O[C@H]2[C@@H](CO)O1)NCCc1ccccc1	9.1	-1.8	0.2	-10.7	/	2.8	/	/
CCC(=O)N1C[C@H](C)[C@H](OC)CN(C)C(=O)c2cc(NC(=O)C3CCOCC3)ccc2OC[C@@H]1C	-3.9	-1.0	-10.6	-2.0	/	-1.6	/	/
COc1ccc(NC(=O)CSc2nnc(Cc3ccccc3)o2)c(OC)c1	2.1	-18.8	5.7	2.7	5.4	-24.3*	-22.6	-19.9
O=C(C[C@@H]1CC[C@@H]2[C@H](COC[C@H](O)CN2C(=O)Nc2ccc(Cl)cc2)O1)NCc1ccncn1	-2.5	0.5	6.6	0.5	/	-22.1*	-5.26	?
O=C(N[C@H]1CC1c1ccccc1)c1ccc([N+](=O)[O-])cc1 (stereo partly drawn)	/	-1.8	-4.3	4.8	-13.5	-28.1*	?	-7.85
Cc1noc(C)c1NC(=O)N(C)C[C@H]1OCCCC[C@@H](C)Oc2ccc(NC(=O)Nc3ccc4c(c3)OCO4)cc2C(=O)N([C@@H](C)CO)C[C@H]1C	-3.1	3.6	0.9	15.0	/	1.7	/	/
O=C(NC1CCCCC1)N[C@@H]1CC[C@H](CCNS(=O)(=O)c2ccccc2)O[C@H]1CO	-0.5	1.2	7.5	-10.2	/	0.4	/	/
COc1ccc(OC)c(NC(=O)CN(C)CC(=O)Nc2ccccc2Br)c1	/	3.2	4.9	-1.4	-12.3	-24.5*	-19.6	?
C[C@@H]1CCCCO[C@H](CN(C)C(=O)C2CCCCC2)[C@@H](C)CN([C@H](C)CO)C(=O)c2cc(NC(=O)Nc3ccc4c(c3)OCO4)ccc2O1	0.6	0.2	?	-1.1	/	2.6	/	/
Cn1cnc([N+](=O)[O-])c1Oc1ccccc1	/	-1.8	/	2.2	-0.7	-36.8*	2.46	-2.13
COc1ccc(-c2c(C)nn3c(N4CCN(Cc5ccccc5)CC4)cc(C)nc23)cc1OC	1.2	14.8	-7.0	-2.5	13.4	-4.5	/	/
Cc1ccc2c(c1C)OC(=O)CC2c1ccccc1 (stereo not drawn)	-0.1	-3.7	-1.2	-5.2	0.2	-27.3*	/	?
COc1cccc(NC(=O)C(C)SCc2ccccc2)c1 (stereo not drawn)	/	3.0	-0.5	-5.3	-16.5	-25.0*	-0.154	0.989
c1ccc(-c2cn(CC3CCCCC3)nn2)cc1	-6.0	-1.5	-12.5	-1.3	-31.0	5.8	/	/
CCCCN1C=C(C(=O)OCC)C(=O)CC1	-2.4	-2.1	9.9	-1.4	5.6	26.6	/	/
CN(C)C(=O)C1C2NC(=S)N(c3cccc(Cl)c3)C1(C)Oc1ccc(Cl)cc12 (stereo not drawn)	-1.7	5.8	/	-0.9	19.7	-21.6*	-2.22	/
OCCC1CN(Cc2cnc(-c3ccc(Cl)cc3)nc2)CCN1C1CCCCC1 (stereo not drawn)	/	2.4	50.5*	21.7	1.0	-18.4*	-2.93	-5.5
Cc1ccc(-c2c(=O)n(O)c3ccccc3[n+]2[O-])cc1	2.4	0.0	-2.5	-0.9	9.6	-16.8*	-5.55	?
SMILES	Cneo AK release	AF4-AF9 inh	DENV2 CPE rescue	S100A4 inh HTS	PfHsp90 yeast 2	rRNA inh HTS	AID977621	AID977628
CN1N=C2c3ccccc3CCC2C1c1ccc(F)cc1 (stereo not drawn)	-1.0	-0.1	-1.9	-3.0	/	-15.8*	-9.37	?
CCCN(C)C[C@@H]1OCCCC[C@@H](C)Oc2ccc(NS(C)(=O)=O)cc2C(=O)N([C@H](C)CO)C[C@H]1C	1.8	-4.7	8.5	-7.7	/	0.8	/	/
Brc1cc2c(cc1Br)OCCOCCOCCO2	0.6	-0.4	-1.3	1.7	3.7	-24.0*	?	/
O=C(CN1CCCCC1)Nc1ccccc1-c1ccccc1	0.6	4.1	-2.6	4.1	-17.9	-14.9*	-2.79	/
O=C(O)CCN(Cc1ccccc1)S(=O)(=O)c1ccccc1Cl	/	-1.1	-2.6	-0.7	-25.2	-19.8*	-5.66	/
O=C1c2cccc3cccc(c23)C(=O)N1CCCn1ccnc1	1.4	3.6	-6.6	-6.1	/	-21.3*	-15.1	?
CCOc1ccccc1N1CCN(Cc2cn[nH]c2-c2ccc(F)cc2)CC1	/	-2.0	-3.9	0.1	2.0	-19.3*	-22.3	/
C[C@@H]1CN([C@@H](C)CO)C(=O)c2cc(NC(=O)CCC(F)(F)F)ccc2O[C@@H]1CN(C)Cc1ccncc1	-4.0	-14.6	-1.2	1.3	/	2.2	/	/
COc1ccc(NS(=O)(=O)c2cc(NC(=O)CNC(=O)c3cccc(OC)c3)ccc2C)cc1	0.0	4.5	/	-8.7	-18.7	-24.6*	-16.4	/
O=C(O)CCCCCN1C(=O)/C(=C/c2cn(-c3ccccc3)nc2-c2cccs2)SC1=S	/	-9.8	-5.3	1.8	-15.6	10.4	/	/
Cc1noc(C)c1NC(=O)Nc1ccc2c(c1)C(=O)N([C@@H](C)CO)C[C@H](C)[C@H](CN(C)C(=O)Nc1ccc(C(F)(F)F)cc1)O2	-6.0	1.1	8.2	-11.1	/	-34.0	/	/
COc1ccc(Cn2cc(CN3CCc4onc(-c5ccccc5OC)c4C3=O)nn2)cc1	/	-0.2	12.7	2.5	/	-5.4	/	/
O=C(NCC1CCCO1)[C@@H]1CSC2c3ccccc3C(=O)N21 (stereo partly drawn)	-1.8	/	/	/	1.1	/	/	/
O=C(Nc1cc(F)ccc1F)N[C@H]1CC[C@H](CCn2cc(C3CC3)nn2)O[C@@H]1CO	-5.2	0.2	11.2	-1.2	/	-0.3	/	/

Compound activity: PubChem, Broad Institute
